Activity calls are given as the source filed them. The calls are words filed in the database; no cut-off is given here.
Assays:
CCRF-CEM = test: Cytotoxicity against human CCRF-CEM cells assessed as cell growth at 10^-5 M after 48 hrs by SRB assay; assay type: functional; conditions: read-out: Activity
Procedure, shortened: (§1)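 NCI 60-cell-line one-dose primary screen: cells inoculated and preincubated 24–48 h, then test agent added at a single 10^-5 M concentration for a further 48 h. Endpoint is sulforhodamine B protein staining read spectrophotometrically. Reported as percent growth relative to untreated control cells.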

Yamadazyma tenuis [1] = test: Antifungal activity against Candida tenuis at 1 to 5 mg/mL after 48 to 72 hrs by stiff-plate agar-diffusion method; assay type: functional, organism-based
Procedure, shortened: (§2)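 Fungal plates run by stiff-plate agar diffusion, substances applied to grooves at 5 mg/mL; 10^9 c.f.u./mL cells; incubation 48–72 h at 28–30 °C. Inhibition zone diameter scored (11–15 mm not sensitive, 16–25 mm sensitive, >25 mm highly sensitive). Nystatin standard; experiments done three times.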

Escherichia coli [2] = test: Antibacterial activity against Escherichia coli at 1 to 5 mg/mL after 24 hrs by stiff-plate agar-diffusion method; assay type: functional, organism-based
Procedure, shortened: (§3)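 Agar diffusion (stiff plate) with test substances at 5 mg/mL in grooves, allowed to diffuse into nutrient agar; inoculum 10^9 c.f.u./mL; bacteria incubated 24 h at 35 °C. Read-out: inhibition zone diameter (not sensitive 11–15 mm, sensitive 16–25 mm, highly sensitive >25 mm). Vancomycin and oxacillin as standards; three repeats.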

K562 = test: Cytotoxicity against human K562 cells assessed as cell growth at 10^-5 M after 48 hrs by SRB assay; assay type: functional; conditions: K562, 48 h, read-out: Activity; procedure, shortened: as §1
SK-OV-3 = test: Cytotoxicity against human SKOV3 cells assessed as cell growth at 10^-5 M after 48 hrs by SRB assay; assay type: functional; conditions: SK-OV-3, 48 h, read-out: Activity
Procedure, shortened: (§4)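 NCI human tumor cell line panel from nine cancer types. Each line was inoculated and preincubated 24–48 h, then exposed to a single concentration (10^-5 M) for 48 h. Growth was read by sulforhodamine B protein staining, measured spectrophotometrically. Value reported as percent growth of treated cells relative to untreated controls.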

[3] = system: Photobacterium leiognathi; test: Antibacterial activity against Photobacterium leiognathi Sh1 assessed as inhibition of bacterial luminescence at 0.025 mg/mL after 10 mins by bioluminometry-based acute action test; assay type: functional; set-up: scale not given: the % may be the effect or the level left
Procedure, shortened: (§5)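 Marine P. leiognathi Sh1 (Azov Sea shrimp isolate) diluted in chloride solution to 10^5 cells/mL; compounds suspended in DMSO mixed with 1 mL bacterial suspension. Acute test: 10 min at 25 °C, then bioluminescence measured by bioluminometer as % of compound-free control. Tetracycline reference.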

[4] = system: Photobacterium leiognathi; test: Antibacterial activity against Photobacterium leiognathi Sh1 assessed as inhibition of bacterial luminescence at 0.1 mg/mL after 10 mins by bioluminometry-based chronic action test; assay type: functional; set-up: scale not given: the % may be the effect or the level left
Procedure, shortened: (§6)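 Chronic (growth plus luminescence) test with P. leiognathi Sh1 at 10^5 cells/mL in chloride solution, compounds added in DMSO. After 10 min at 25 °C, growth medium added at 1:50 and the mix incubated 16–18 h at 30 °C. Luminescence then measured by bioluminometer as % of untreated control. Tetracycline reference.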

Mycobacterium [5] = test: Antibacterial activity against Mycobacterium luteum at 1 to 5 mg/mL after 24 hrs by stiff-plate agar-diffusion method; assay type: functional, organism-based; procedure, shortened: as §3
Aspergillus niger [6] = test: Antifungal activity against Aspergillus niger at 1 to 5 mg/mL after 48 to 72 hrs by stiff-plate agar-diffusion method; assay type: functional, organism-based; procedure, shortened: as §2
[7] = system: Photobacterium leiognathi; test: Antibacterial activity against Photobacterium leiognathi Sh1 assessed as inhibition of bacterial luminescence at 0.025 mg/mL after 10 mins by bioluminometry-based chronic action test; assay type: functional; set-up: scale not given: the % may be the effect or the level left; procedure, shortened: as §6
[8] = system: Photobacterium leiognathi; test: Antibacterial activity against Photobacterium leiognathi Sh1 at 0.1 to 0.25 ug/mL; assay type: functional, organism-based
UO-31 = test: Cytotoxicity against human UO31 cells assessed as cell growth at 10^-5 M after 48 hrs by SRB assay; assay type: functional; conditions: UO-31, 48 h, read-out: Activity; procedure, shortened: as §4
[9] = system: Photobacterium leiognathi; test: Antibacterial activity against Photobacterium leiognathi Sh1 assessed as inhibition of bacterial luminescence at 0.1 mg/mL after 10 mins by bioluminometry-based acute action test; assay type: functional; set-up: scale not given: the % may be the effect or the level left; procedure, shortened: as §5
U-251 = test: Cytotoxicity against human U251 cells assessed as cell growth at 10^-5 M after 48 hrs by SRB assay; assay type: functional; conditions: U-251, 48 h, read-out: Activity; procedure, shortened: as §4
[10] = system: Photobacterium leiognathi; test: Antibacterial activity against Photobacterium leiognathi Sh1 assessed as inhibition of bacterial luminescence at 0.25 mg/mL after 10 mins by bioluminometry-based chronic action test; assay type: functional; set-up: scale not given: the % may be the effect or the level left; procedure, shortened: as §6
SNB-75 = test: Cytotoxicity against human SNB75 cells assessed as cell growth at 10^-5 M after 48 hrs by SRB assay; assay type: functional; conditions: SNB-75, 48 h, read-out: Activity; procedure, shortened: as §4
M14 = test: Cytotoxicity against human M14 cells assessed as cell growth at 10^-5 M after 48 hrs by SRB assay; assay type: functional; conditions: M14, 48 h, read-out: Activity; procedure, shortened: as §1
SR = test: Cytotoxicity against human SR cells assessed as cell growth at 10^-5 M after 48 hrs by SRB assay; assay type: functional; conditions: read-out: Activity; procedure, shortened: as §4
PC-3 = test: Cytotoxicity against human PC3 cells assessed as cell growth at 10^-5 M after 48 hrs by SRB assay; assay type: functional; conditions: PC-3, 48 h, read-out: Activity; procedure, shortened: as §4
[11] = system: Photobacterium leiognathi; test: Antibacterial activity against Photobacterium leiognathi Sh1 assessed as inhibition of bacterial luminescence at 0.25 mg/mL after 10 mins by bioluminometry-based acute action test; assay type: functional; set-up: scale not given: the % may be the effect or the level left; procedure, shortened: as §5
UACC-257 = test: Cytotoxicity against human UACC257 cells assessed as cell growth at 10^-5 M after 48 hrs by SRB assay; assay type: functional; conditions: UACC-257, 48 h, read-out: Activity; procedure, shortened: as §4
Staphylococcus aureus [12] = test: Antibacterial activity against Staphylococcus aureus at 1 to 5 mg/mL after 24 hrs by stiff-plate agar-diffusion method; assay type: functional, organism-based; procedure, shortened: as §3
A549 = test: Cytotoxicity against human A549 cells assessed as cell growth at 10^-5 M after 48 hrs by SRB assay; assay type: functional; conditions: A549, 48 h, read-out: Activity; procedure, shortened: as §1
MOLT-4 = test: Cytotoxicity against human MOLT4 cells assessed as cell growth at 10^-5 M after 48 hrs by SRB assay; assay type: functional; conditions: MOLT-4, 48 h, read-out: Activity; procedure, shortened: as §4
CAKI-1 = test: Cytotoxicity against human Caki1 cells assessed as cell growth at 10^-5 M after 48 hrs by SRB assay; assay type: functional; conditions: CAKI-1, 48 h, read-out: Activity; procedure, shortened: as §1
SK-MEL-5 = test: Cytotoxicity against human SK-MEL-5 cells assessed as cell growth at 10^-5 M after 48 hrs by SRB assay; assay type: functional; conditions: SK-MEL-5, 48 h, read-out: Activity; procedure, shortened: as §4
SF-295 = test: Cytotoxicity against human SF295 cells assessed as cell growth at 10^-5 M after 48 hrs by SRB assay; assay type: functional; conditions: SF-295, 48 h, read-out: Activity; procedure, shortened: as §4
EKVX = test: Cytotoxicity against human EKVX cells assessed as cell growth at 10^-5 M after 48 hrs by SRB assay; assay type: functional; conditions: read-out: Activity; procedure, shortened: as §1
Aspergillus niger [13] = test: Antifungal activity against Aspergillus niger assessed as zone of inhibition at 0.5 mg/mL after 48 to 72 hrs by stiff-plate agar-diffusion method; assay type: functional; conditions: read-out: DIZ
Aspergillus niger [14] = test: Antifungal activity against Aspergillus niger assessed as zone of inhibition at 0.1 mg/mL after 48 to 72 hrs by stiff-plate agar-diffusion method; assay type: functional; conditions: read-out: DIZ
Staphylococcus aureus [15] = test: Antibacterial activity against Staphylococcus aureus assessed as zone of inhibition at 0.5 mg/mL after 24 hrs by stiff-plate agar-diffusion method; assay type: functional; conditions: read-out: DIZ
Mycobacterium [16] = test: Antibacterial activity against Mycobacterium luteum assessed as zone of inhibition at 0.1 mg/mL after 24 hrs by stiff-plate agar-diffusion method; assay type: functional; conditions: read-out: DIZ
Yamadazyma tenuis [17] = test: Antifungal activity against Candida tenuis assessed as zone of inhibition at 0.1 mg/mL after 48 to 72 hrs by stiff-plate agar-diffusion method; assay type: functional; conditions: read-out: DIZ
Staphylococcus aureus [18] = test: Antibacterial activity against Staphylococcus aureus assessed as zone of inhibition at 0.1 mg/mL after 24 hrs by stiff-plate agar-diffusion method; assay type: functional; conditions: read-out: DIZ
Yamadazyma tenuis [19] = test: Antifungal activity against Candida tenuis assessed as zone of inhibition at 0.5 mg/mL after 48 to 72 hrs by stiff-plate agar-diffusion method; assay type: functional; conditions: read-out: DIZ
Mycobacterium [20] = test: Antibacterial activity against Mycobacterium luteum assessed as zone of inhibition at 0.5 mg/mL after 24 hrs by stiff-plate agar-diffusion method; assay type: functional; conditions: read-out: DIZ
Escherichia coli [21] = test: Antibacterial activity against Escherichia coli assessed as zone of inhibition at 0.1 mg/mL after 24 hrs by stiff-plate agar-diffusion method; assay type: functional; conditions: read-out: DIZ
Escherichia coli [22] = test: Antibacterial activity against Escherichia coli assessed as zone of inhibition at 0.5 mg/mL after 24 hrs by stiff-plate agar-diffusion method; assay type: functional; conditions: read-out: DIZ
[23] = system: Photobacterium leiognathi; test: Antibacterial activity against Photobacterium leiognathi Sh1 assessed as inhibition of bacterial luminescence at 0.025 mg/mL after 16 to 18 hrs by bioluminometry-based chronic action test; set-up: scale not given: the % may be the effect or the level left
[24] = in the assay text read “after 16 to 18 hrs” for “after 10 mins”

Row | SMILES | growth at 10 µM (CCRF-CEM) [%] | Activity (Yamadazyma tenuis [1]) | Activity (Escherichia coli [2]) | growth at 10 µM (K562) [%] | growth at 10 µM (SK-OV-3) [%] | Activity [3] [%] | Activity [4, 24] [%] | Activity (Mycobacterium [5]) | Activity (Aspergillus niger [6]) | Activity [7, 24] [%] | Activity [8] | growth at 10 µM (UO-31) [%] | Activity [9] [%] | Activity [10, 24] [%] | growth at 10 µM (SNB-75) [%] | growth at 10 µM (SR) [%] | growth at 10 µM (PC-3) [%] | Activity [11] [%] | growth at 10 µM (UACC-257) [%] | Activity (Staphylococcus aureus [12]) | other results
1 | O=C(O)CSc1nc2ccccc2c2nc(=O)c(-c3ccccc3)nn12 | 92.5 | inactive | inactive | 92 | 97 | 100 | 40.9 | inactive | inactive | 34 | inactive | 89 | 75 | 3.6 | 86.6 | 91.9 | 90.8 | 50 | 93.2 | inactive | growth at 10 µM (U-251): 91.4%; growth at 10 µM (M14): 96.8%; growth at 10 µM (A549): 82.5%
2 | Cc1ccc(-c2nn3c(SCC(=O)O)nc4ccccc4c3nc2=O)cc1 | 95.6 | inactive | inactive | 94.5 | 89.9 | 91.7 | 255.3 | inactive | inactive | 93.3 | inactive | 85.3 | 20 | 0 | 74.2 | 68 | 86.5 | 0 | 95.1 | inactive | growth at 10 µM (MOLT-4): 84.9%; growth at 10 µM (CAKI-1): 82.8%; growth at 10 µM (SK-MEL-5): 96%; growth at 10 µM (SF-295): 84.3%; growth at 10 µM (EKVX): 95%; growth at 10 µM (A549): 96.5%
3 | COc1ccc(-c2nn3c(SCC(=O)Nc4ccc(C56CC7CC(CC(C7)C5)C6)cc4)nc4ccccc4c3nc2=O)cc1 |  |  |  |  |  | 76.6 |  |  |  |  |  |  | 59.57 |  |  |  |  | 59.57 |  |  | zone of inhibition at 500 µg/mL (Aspergillus niger [13]): 0 mm; zone of inhibition at 100 µg/mL (Aspergillus niger [14]): 0 mm; zone of inhibition at 500 µg/mL (Staphylococcus aureus [15]): 0 mm; zone of inhibition at 100 µg/mL (Mycobacterium [16]): 0 mm; Activity [4]: 34.62%; zone of inhibition at 100 µg/mL (Yamadazyma tenuis [17]): 0 mm; zone of inhibition at 100 µg/mL (Staphylococcus aureus [18]): 7 mm; Activity [7]: 48.72%; zone of inhibition at 500 µg/mL (Yamadazyma tenuis [19]): 0 mm; zone of inhibition at 500 µg/mL (Mycobacterium [20]): 0 mm; zone of inhibition at 100 µg/mL (Escherichia coli [21]): 0 mm; Activity [10]: 76.92%; zone of inhibition at 500 µg/mL (Escherichia coli [22]): 0 mm
4 | CCC1C2CCC(C2)C1NC(=O)CSc1nc2ccccc2c2nc(=O)c(-c3ccc(C)cc3)nn12 (stereo unspecified) |  | inactive | inactive |  |  | 110 | 120 | inactive | inactive |  |  |  | 96 | 44 |  |  |  | 120 |  | inactive | Activity [23]: 100%

From ChEMBL document CHEMBL1914438, “Synthesis and biological activity of novel N-cycloalkyl-(cycloalkylaryl)-2-[(3-R-2-oxo-2H-[1,2,4]triazino[2,3-c]quinazoline-6-yl)thio]acetamides” (2011)
